A short description of experiment [1]: nonspecific flux increase, KCNQ1-free cells – parental CHO cells, counter-screen for KCNQ1 potentiator project (AID 493006;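 active = duplicate-averaged activation above buffer control mean plus 5 SD of those controls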). Particulars: parental CHO-K1 cells, FluxOR thallium flux, at 10 µM; active compounds read high. A digest of the protocol: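 Assay system: Untransfected host CHO-K1 cells with FluxOR thallium dye | Probe or stimulus: Potassium/thallium depolarization pulse | Schedule: Overnight 37 °C plating, 90 min RT dye, 20 min compound | Detection: Kinetic thallium-flux fluorescence | Read-out: Max-minus-min fluorescence over baseline, percent of buffer-to-R-L3 span | Benchmarks: Low control buffer, high control R-L3 activator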

Experiment [2] deals with Potassium voltage-gated channel subfamily KQT member 1 (Homo sapiens) (UniProt P51787). In words: enhancement of KCNQ1 channel thallium flux – FluxOR thallium flux, CHO cells, duplicates, confirmation (AID 493007;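 active = potentiation averaged over duplicate wells exceeding buffer-only control mean by more than 3 SD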;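 as to outcome: cells depolarized by a potassium plus thallium sulfate stimulus after compound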). Conditions: KCNQ1 cell line, FluxOR thallium flux fluorescence, at 10 µM; active compounds read high, % of reference activator effect, buffer zero. In short, it runs like this: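 Material: KCNQ1-expressing CHO cell line; Incubation: FluxOR dye loading 90 min, compound exposure 20 min, room temperature; Detection: FluxOR Tl+ flux fluorescence, 10 s baseline plus 110 s recording; Read-out: percent activation between buffer and R-L3 responses; Control set: buffer-only wells as 0% and R-L3 activator as 100%; Replication: duplicate wells per compound.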

The target of experiment [3] is Potassium voltage-gated channel subfamily KQT member 2 (Rattus norvegicus) (UniProt O88943). In words: KCNQ2 thallium flux enhancement – KCNQ2-CHO-K1 cells, selectivity assay for KCNQ1 potentiator project (AID 493009).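 Also: assay conditions were tuned for KCNQ1 rather than KCNQ2 modulators; signal is max minus min fluorescence divided by baseline after thallium stimulus.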 Particulars: FluxOR thallium flux fluorescence, at 10 µM; active compounds read high, scaled: buffer 0, activator control 100.
Experiment [4] addresses Potassium voltage-gated channel subfamily KQT member 1 (Homo sapiens) (UniProt P51787). Nature of the experiment: KCNQ1 activators by electrophysiology – IonWorks patch clamp, KCNQ1-CHO cells, orthogonal assay for KCNQ1 potentiator project, confirmation (AID 493184;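 active = current rise at least 3 SD above the untreated control mean in each of two repeat wells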). Particulars: automated patch clamp current, at 10 µM; active compounds read high. A digest of the protocol:
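assay system = KCNQ1-expressing CHO cells | medium = external bath solution at pH 7.4 | probe or stimulus = 2,000 ms depolarization, -90 to +40 mV | compound dosing = 10 µM final, single point | measured by = automated voltage clamp, amphotericin B perforated patch | measure = percent current increase versus pre-compound level | replication = duplicates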
Background: Patch clamp records ionic current or voltage across a cell membrane.

Activity calls are given as the source filed them.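 The calls were made as follows, unless noted: active = mean duplicate potentiation above the buffer control mean plus 5 SD of buffer wells; inactive = the rest.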

Chain of Potassium voltage-gated channel subfamily KQT member 1 (Homo sapiens) (P51787 whole entry, looked up): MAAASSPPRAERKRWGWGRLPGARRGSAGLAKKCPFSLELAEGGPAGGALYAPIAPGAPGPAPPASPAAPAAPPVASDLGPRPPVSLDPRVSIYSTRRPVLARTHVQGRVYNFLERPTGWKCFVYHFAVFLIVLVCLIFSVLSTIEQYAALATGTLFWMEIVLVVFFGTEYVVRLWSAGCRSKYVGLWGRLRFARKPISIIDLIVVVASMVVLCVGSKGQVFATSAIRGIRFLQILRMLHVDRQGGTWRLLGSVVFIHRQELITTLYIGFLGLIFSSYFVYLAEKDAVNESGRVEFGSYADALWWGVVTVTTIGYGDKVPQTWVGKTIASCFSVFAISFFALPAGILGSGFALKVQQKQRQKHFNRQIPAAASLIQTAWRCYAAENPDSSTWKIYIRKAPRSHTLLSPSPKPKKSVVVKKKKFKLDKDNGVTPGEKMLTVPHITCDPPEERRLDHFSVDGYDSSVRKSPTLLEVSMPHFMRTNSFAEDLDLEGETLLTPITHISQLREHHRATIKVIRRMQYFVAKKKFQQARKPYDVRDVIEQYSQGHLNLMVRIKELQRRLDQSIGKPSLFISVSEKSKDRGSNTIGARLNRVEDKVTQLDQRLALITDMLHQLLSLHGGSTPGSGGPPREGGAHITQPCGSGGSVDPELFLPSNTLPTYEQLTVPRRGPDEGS
Chain of Potassium voltage-gated channel subfamily KQT member 2 (Rattus norvegicus) (O88943 whole entry, looked up): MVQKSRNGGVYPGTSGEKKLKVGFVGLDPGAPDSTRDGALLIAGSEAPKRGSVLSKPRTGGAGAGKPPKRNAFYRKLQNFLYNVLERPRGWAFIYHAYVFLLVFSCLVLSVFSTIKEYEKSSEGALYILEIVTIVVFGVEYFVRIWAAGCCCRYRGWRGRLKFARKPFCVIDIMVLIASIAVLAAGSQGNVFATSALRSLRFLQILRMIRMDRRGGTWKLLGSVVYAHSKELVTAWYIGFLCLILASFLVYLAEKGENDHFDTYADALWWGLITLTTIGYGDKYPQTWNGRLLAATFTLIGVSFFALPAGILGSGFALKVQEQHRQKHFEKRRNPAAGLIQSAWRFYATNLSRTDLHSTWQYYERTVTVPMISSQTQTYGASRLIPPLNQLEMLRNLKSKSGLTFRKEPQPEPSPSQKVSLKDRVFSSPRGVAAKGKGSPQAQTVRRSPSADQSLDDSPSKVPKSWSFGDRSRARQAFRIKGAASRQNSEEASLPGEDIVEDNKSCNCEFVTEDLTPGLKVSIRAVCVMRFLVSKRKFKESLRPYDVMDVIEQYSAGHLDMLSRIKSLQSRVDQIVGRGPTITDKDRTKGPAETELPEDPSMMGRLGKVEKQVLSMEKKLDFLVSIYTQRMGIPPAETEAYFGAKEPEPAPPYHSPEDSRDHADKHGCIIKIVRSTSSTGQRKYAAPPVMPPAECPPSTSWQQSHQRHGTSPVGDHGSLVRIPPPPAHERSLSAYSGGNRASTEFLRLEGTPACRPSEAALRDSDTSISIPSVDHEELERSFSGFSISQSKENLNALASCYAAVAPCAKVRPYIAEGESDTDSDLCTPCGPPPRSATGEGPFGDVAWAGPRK

`CC(C)(C)NC(=O)C(=O)NNC(=O)c1ccc(C(C)(C)C)cc1`: the activation in experiment [1] is 341% (active). Moreover, the figures for the potentiation in experiment [2] and in experiment [3] were 112% (active) and 352% (active), respectively. For the same molecule, in experiment [4], the result was inactive.

As for `CCc1nnc(NC(=O)c2ccc(S(=O)(=O)N(CC)Cc3ccccc3)cc2)o1`, in experiment [1], the activation is 254% (active). In addition, the potentiation in experiment [2] was 107% (active); in experiment [3] it was 270% (active). Besides, in experiment [4], the outcome was inactive.

Consider `CCOc1ncccc1C(=O)OCc1ccc(C#N)cc1`, for which the activation in experiment [1] was 286% (active). The potentiation in experiment [2] was 114% (active); in experiment [3], 392% (active). The outcome in experiment [4] was inactive.

Take `CCOc1ccccc1NC(=O)C(=O)CC(=O)c1ccc(OC)cc1`: in experiment [1], the activation was 164% (active). The results for the potentiation in experiment [2] and in experiment [3] were 64.5% (active) and 216% (active), respectively. For the same molecule, in experiment [4], the result was inactive.

On to `O=c1[nH]c(C(Cl)(Cl)Cl)nc2ccc3ccccc3c12`, for which, in experiment [1], the activation was 166% (active). In addition, the potentiation is 50% (active) in experiment [2] and 202% (active) in experiment [3]. Moreover, the outcome in experiment [4] was inactive.

On to `Cc1c(Cl)cccc1NC(=O)Cn1c(CCC(=O)O)ccc1-c1ccccc1`, for which the outcome in experiment [1], in experiment [2], in experiment [3] and in experiment [4] was inactive.

For the molecule `CCC1(c2ccc(Cl)cc2)NC(=S)N(c2ccc(C)cc2)N1` (stereo not given), in experiment [1], the activation was 574% (active). Also, the potentiation in experiment [2] was 302% (active); in experiment [3] it was 604% (active). The outcome in experiment [4] was inactive.

Regarding `C=CCn1c(O)c(N=NC(=S)Nc2ccccc2F)c2cc(S(=O)(=O)N3CCOCC3)ccc21`, the outcome in experiment [1], in experiment [3] and in experiment [4] was inactive. Also, in experiment [2], the potentiation was 26.5% (active).

As to `COC(=O)c1c(N2C(=O)CC(Sc3ncccc3C(=O)O)C2=O)sc(C)c1C` (stereo not given), the outcome in experiment [1], in experiment [2], in experiment [3] and in experiment [4] was inactive.

Regarding `CN1CCN(S(=O)(=O)c2cccc(C(=O)Nc3cc(Cl)ccc3N3CCOCC3)c2)CC1`, the result in experiment [1], in experiment [2], in experiment [3] and in experiment [4] was inactive.

For `C/C(Cl)=C\Cn1c(O)c(N=NC(N)=S)c2cc(Br)ccc21`, the result in experiment [1], in experiment [3] and in experiment [4] was inactive. For the same molecule, the potentiation in experiment [2] was 70.5% (active).

For the molecule `COc1cccc(N=Nc2ccc3cccnc3c2O)c1`, the activation in experiment [1] was 154% (active). Further, the potentiation in experiment [2] is 29% (active); in experiment [3] it was 162% (active). Besides, in experiment [4], the outcome was inactive.

Regarding `O=C(C1CCCCC1)N(CCN1CCCC1)c1nc2ccccc2s1`, the outcome in experiment [1], in experiment [2], in experiment [3] and in experiment [4] was inactive.

As to `O=C(CN(c1ccc(Cl)cc1)S(=O)(=O)c1ccc(Cl)c([N+](=O)[O-])c1)NCCc1ccc(F)cc1`, the outcome in experiment [1], in experiment [2], in experiment [3] and in experiment [4] was inactive.

`CC(C(=O)O)n1c2ccccc2c2cn[nH]c(=O)c21` (stereo not given): the outcome in experiment [1], in experiment [2], in experiment [3] and in experiment [4] was inactive.

Take `O=C(NNc1nc2c(F)cccc2s1)c1cc(=O)c2ccccc2o1`: the result in experiment [1], in experiment [2], in experiment [3] and in experiment [4] was inactive.

Turning to `O=C(NC1CC1)C1=NOC(CNc2ncc(C(F)(F)F)cc2Cl)C1` (stereo not given), the result in experiment [1], in experiment [2], in experiment [3] and in experiment [4] was inactive.

Take `CC(C)[N+]1(C)[C@@H]2CC[C@H]1CC(OC(=O)C(CO)c1ccccc1)C2` (stereo not given in full): the outcome in experiment [1], in experiment [2], in experiment [3] and in experiment [4] was inactive.

Take `O=C(NC(=S)N1CCc2ccccc21)c1ccccc1Br`: the activation in experiment [1] was 537% (active). Also, the potentiation is 208% (active) in experiment [2] and 490% (active) in experiment [3]. In addition, in experiment [4], the outcome was inactive.

Turning to `O=C(C1=C(O)C(=O)N(CC2CCCO2)C1c1ccc(Cl)cc1Cl)c1ccco1` (stereo not given), the result in experiment [1], in experiment [2], in experiment [3] and in experiment [4] was inactive.

Take `COc1ccc(Cc2nnc(NC(=O)C3CC(=O)N(c4ccccc4)C3)s2)cc1OC` (stereo not given): the result in experiment [1], in experiment [2], in experiment [3] and in experiment [4] was inactive.

For the molecule `O=C(O)CSc1c2c(nc3cc(C(=O)Nc4cccc(C(F)(F)F)c4)ccc13)CCC2`, the result in experiment [1], in experiment [2], in experiment [3] and in experiment [4] was inactive.

Take `CCn1nnc2cc(C(=O)Nc3cc(S(C)(=O)=O)ccc3Cl)ccc21`: the outcome in experiment [1], in experiment [2], in experiment [3] and in experiment [4] was inactive.

As to `COc1ccc(C(=O)On2c(-c3ccc(Br)cc3)nc3ccccc3c2=O)cc1`, the result in experiment [1], in experiment [2], in experiment [3] and in experiment [4] was inactive.

With `O=C(NC(=S)N1CCN(C/C=C/c2ccccc2)CC1)c1c(F)cccc1F`, the activation in experiment [1] is 139% (active). The potentiation in experiment [2] was 28.5% (active). For the same molecule, the outcome in experiment [3] and in experiment [4] was inactive.

Consider `COc1ccc(NC(=O)/C(=C/c2ccc(OC(C)=O)c(OC)c2)NC(C)=O)cc1`, for which the result in experiment [1], in experiment [2], in experiment [3] and in experiment [4] was inactive.

Consider `Cc1ccc(-c2c(C)n([O-])c3c([n+]2=O)CCCC3)o1`, for which the outcome in experiment [1], in experiment [2], in experiment [3] and in experiment [4] was inactive.

For the molecule `O=P(CCCCCCCCCP(=O)(c1ccccc1)c1ccccc1)(c1ccccc1)c1ccccc1`, in experiment [1], the activation was 256% (active). For the same molecule, the potentiation in experiment [2] is 96.5% (active); in experiment [3], 327% (active). The result in experiment [4] was inactive.

Consider `CC(C)(C)NC(=O)CN(C(=O)CNC(=O)c1cccs1)c1ccc2c(c1)OCCO2`, for which the outcome in experiment [1], in experiment [2], in experiment [3] and in experiment [4] was inactive.

With `COc1cc(NS(=O)(=O)c2ccc(NC(=S)NC(=O)c3sc4cc(F)ccc4c3Cl)cc2)nc(OC)n1`, the activation in experiment [1] is 144% (active). In addition, the outcome in experiment [2], in experiment [3] and in experiment [4] was inactive.
